Assay results pooled from the literature.
Protocols differ between the studies behind these lines.

SMILES | test system | conditions | Tmax [h]
CCOc1cc2ncc(C#N)c(Nc3ccc(OCc4ccccn4)c(Cl)c3)c2cc1NC(=O)/C=C/[C@H]1CCCN1C | human, plasma | oral, 80 mg, single dose | 4.98
O=C(Nc1c(Cl)cncc1Cl)c1ccc(OC(F)F)c(OCC2CC2)c1 | human, plasma | oral, 0.375 mg, multiple doses, once daily | 0.75
CCc1nc2c(C)cc(N3CCN(CC(=O)N4CC(O)C4)CC3)cn2c1N(C)c1nc(-c2ccc(F)cc2)c(C#N)s1 | human, plasma | oral, 1500 mg, fed, healthy volunteers | 2
CCO[C@H]1CCN(Cc2c(OC)cc(C)c3[nH]ccc23)[C@H](c2ccc(C(=O)O)cc2)C1 | human, plasma | oral, 200 mg, multiple doses, twice daily, patients | 2
COc1cc(N2CCC(N3CCN(C)CC3)CC2)ccc1Nc1ncnc(Nc2ccccc2S(=O)(=O)C(C)C)n1 | human, plasma | oral, 200 mg, multiple doses, patients | 2.96
Oc1cc(O)c2c(c1)O[C@@H](c1ccc(O)c(O)c1)[C@@H](O)C2 | human, plasma | oral, 100 mg, single dose | 1
Cn1cc(-c2ccc(S(=O)(=O)[C@@H]3C[C@@H](C(=O)NC4(C#N)CC4)N(C(=O)C4(C(F)(F)F)CC4)C3)c(C(F)(F)F)c2)cn1 | human, plasma | oral, 10 mg, single dose, fasted, healthy volunteers | 4.5
O=C(O)C[C@H](O)C[C@H](O)/C=C/c1c(C2CC2)nc2ccccc2c1-c1ccc(F)cc1 | human, plasma | oral, 2 mg, single dose, fasted, healthy volunteers, tablet | 1.17
C[C@@]1(c2cc(NC(=O)c3ccc(C#N)cn3)ccc2F)C=CSC(N)=N1 | human, plasma | oral, 10 mg, single dose | 0.88
C=CC(=O)N(C)CCOc1c(N)ncnc1-c1cc(F)cc(NC(=O)c2ccc(C3CC3)cc2F)c1C | human, blood | oral, 1.5 mg, single dose, healthy volunteers | 0.5
CO[C@@H]1[C@H](OC(=O)N2CC(CCN3CCOCC3)C2)CC[C@]2(CO2)[C@H]1[C@@]1(C)O[C@@H]1CC=C(C)C | human, plasma | subcutaneous, 4.8 mg, single dose, healthy volunteers | 0.25
Cc1nc(NC(=O)N2CCC[C@H]2C(N)=O)sc1-c1ccnc(C(C)(C)C(F)(F)F)c1 | human, plasma | oral, 90 mg, patients | 2
CC(C)[C@](O)(c1ccc2cc(OC(F)F)c(OC(F)F)cc2c1)c1c[nH]nn1 | female human, plasma | oral, 750 mg, single dose | 3
C[C@@H](Nc1cc(F)cc(F)c1)c1cc(C(=O)N(C)C)cc2c(=O)cc(N3CCOCC3)oc12 | human, plasma | oral, 120 mg, single dose, patients | 2
CC(C)n1cc(C#N)c2cc(-n3cc(C(=O)O)cn3)ccc21 | human, plasma | oral, 800 mg, multiple doses, once daily, steady state | 4
CC(C)(O)c1ccccc1-c1ccc2[nH]c(/C=C/c3ccc(C(F)(F)F)cc3)nc2c1 | male human, plasma | oral, 60 mg, single dose, fasted | 3.98
CC(C)(C)N/[N+]([O-])=N/OC1CCN(c2ccc(C#N)cn2)CC1 | male human, plasma | oral, single dose, healthy volunteers | 1 to 2
Cc1nc(-c2cn3c(n2)-c2ccc(-c4cnn(C(C)(C)C(N)=O)c4)cc2OCC3)n(C(C)C)n1 | human, plasma | oral, 2 mg, patients | 3.97
c1cnc2ccc(Nc3nc(NC4CC4)c4nc[nH]c4n3)cc2c1 | human, plasma | oral, 100 mg/m², patients | 5.7
Nc1cc(C(F)(F)F)c(-c2cc(N3CCOCC3)nc(N3CCOCC3)n2)cn1 | human, plasma | oral, 100 mg/day, patients | 1.5
C#C[C@]1(COP(=O)(O)OP(=O)(O)OP(=O)(O)O)O[C@@H](n2cnc3c(N)nc(F)nc32)C[C@@H]1O | human, plasma | oral, 15 mg, single dose | 6
NS(=O)(=O)NCCNc1nonc1C(=NO)Nc1ccc(F)c(Br)c1 | human, plasma | oral, 100 mg, multiple doses, twice daily, steady state, patients | 2
COc1ccc(Oc2cc(N(C)CCOc3ccc(CC4SC(=O)NC4=O)cc3)ncn2)cc1 (stereo not drawn) | male human, plasma | oral, 0.5 mg, multiple doses, once daily, steady state | 0.67
CC(C)(Sc1ccncc1-c1ccc(C#N)c2ccccc12)C(=O)O | male human, plasma | oral, 20 mg, single dose, fasted, healthy volunteers | 0.5
COc1ccc([C@@H]2CN(C(=O)[C@@H](O)CO)C[C@@]2(C)[C@@H](C)O)cc1OC1CN(c2ccc(C)cn2)C1 | human, plasma | oral, 1.5 mg, single dose, healthy volunteers | 1
C=CC(=O)N1CCC(Oc2cc3c(Nc4ccc(Cl)c(Cl)c4F)ncnc3cc2OC)CC1 | human, plasma | oral, 16 mg, single dose, fasted | 1.26
CCCCOC(=O)N1CCN(C(=O)[C@H](CP(=O)(O)O)NC(=O)c2cc(N3CC[C@H](OC)C3)nc(-c3ccccc3)n2)CC1 | human, plasma | subcutaneous, 8 mg, single dose | 0.667
CC(C)(C)OC[C@@H]1C(=O)NCCN1C(=O)C[C@H](N)Cc1cc(F)c(F)cc1F | male human, plasma | oral, 5 mg, multiple doses, steady state | 2
CCc1nc(C(N)=O)c(Nc2ccc(N3CCC(N4CCN(C)CC4)CC3)c(OC)c2)nc1NC1CCOCC1 | human, plasma | oral, 200 mg, multiple doses, patients | 5.92
CS(=O)(=O)CCC#N | human, plasma | oral, 1000 mg, multiple doses, once daily | 2
